The list is not random: actives were taken first. Their share in the collection is about 3.7%.
KCNQ1 inh = inhibitors of human KCNQ1 channel, primary screen, cell-based, thallium flux, high-throughput; Potassium voltage-gated channel subfamily KQT member 1 (Homo sapiens), P51787; CHO-K1 KCNQ1, FluxOR thallium flux fluorescence; active compounds read high; B-score at 10 µM; actives 1.3% (n = 310,000); AID 2642, 2010;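 active means compounds whose thallium flux B-score, printed positive for inhibition, exceeds three library SD while starting fluorescence stays within three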;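 further: channel opened by potassium depolarization with thallium stimulus after 20 min compound exposure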
Kir21 inh = inhibitors of mouse Kir2.1 inward-rectifier potassium channel; Inward rectifier potassium channel 2 (Mus musculus), P35561; HEK293-Kir2.1, FluxOR thallium flux fluorescence; active compounds read low; B-score at 10 µM; actives 0.85% (n = 310,000); AID 1672, 2009;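 active means fluorescence ratio B-score at or below minus 3 SD of library scores, with starting-brightness B-score within 2 SD, cut at about -4.2 in these data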;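 further: channel flux triggered by added potassium and thallium sulfate stimulus; B-score of peak minus minimum fluorescence over baseline after thallium stimulus; more negative B-score means stronger Kir2.1 block with less thallium influx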
KCNK9 inh = KCNK9 potassium channel inhibitors, primary screen, HEK293 cells, thallium flux; FluxOR thallium flux fluorescence; active compounds read low; B-score at 10 µM; actives 1.2% (n = 310,000);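 active means ratio B-score over 3 SD below the library mean, with starting fluorescence within 5 SD of its mean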;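 further: negative B-score means less thallium flux so channel inhibition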
Target sequence (Q9NPC2 whole entry, looked up): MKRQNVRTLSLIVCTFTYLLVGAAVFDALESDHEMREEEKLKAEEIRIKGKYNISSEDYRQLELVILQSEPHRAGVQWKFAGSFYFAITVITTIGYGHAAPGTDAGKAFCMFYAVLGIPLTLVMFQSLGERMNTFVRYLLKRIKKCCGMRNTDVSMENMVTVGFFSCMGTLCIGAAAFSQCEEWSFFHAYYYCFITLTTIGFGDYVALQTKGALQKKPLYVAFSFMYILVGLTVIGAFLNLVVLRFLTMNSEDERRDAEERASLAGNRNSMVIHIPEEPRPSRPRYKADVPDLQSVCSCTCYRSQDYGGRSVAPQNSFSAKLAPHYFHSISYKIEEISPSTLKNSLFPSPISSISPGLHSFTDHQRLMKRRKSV
KCNQ1 pot = potentiators or activators of KCNQ1 channel, primary screen, cell-based, thallium flux, high-throughput | B-score at 10 µM | Potassium voltage-gated channel subfamily KQT member 1 (Homo sapiens), P51787 | CHO-K1 KCNQ1, thallium flux FluxOR fluorescence; active compounds read high | actives 0.35% (n = 310,000);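 active means fluorescence ratio B-score, a plate-corrected score, at least three library SD, with initial intensity B-score within 5 SD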
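Material: CHO-K1 cells stably expressing KCNQ1. Medium: assay buffer for compound exposure, DMSO matched across wells. Reagent: K+/Tl+ depolarizing stimulus. Compound dosing: single-concentration screen. Times: 37 °C overnight plating, 90-min dark dye load, 20-min compound pretreatment. Technique: FluxOR Tl+ flux fluorescence.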
hERG protect = hERG rescue from dofetilide block, primary screen, cell-based, CHO-hERG, FluxOR thallium flux, dofetilide IC70; dofetilide IC70 present; activation (rescue from dofetilide block), less the hit threshold, % at 10 µM; Voltage-gated inwardly rectifying potassium channel KCNH2 (Homo sapiens), Q12809; actives 0.51% (n = 310,000); AID 1511, 2009;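 active means activation above the mean of controls blocked by dofetilide plus 5 SD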;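 further: thallium influx through hERG after potassium depolarization seen as dye fluorescence rise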
KCNK3 block = human KCNK3 channel inhibitors, primary screen, CHO cells, FluxOR thallium flux, B-score; Potassium channel subfamily K member 3 (Homo sapiens), O14649; FluxOR fluorescence; active compounds read low; B-score at 10 µM; actives 0.84% (n = 340,000);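 active means B-score under library mean minus 4 SD, starting fluorescence ratio at most library mean plus 5 SD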;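 further: more negative B-score means stronger inhibition of thallium flux through KCNK3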
KCNK9 block conf = KCNK9 potassium channel inhibitors, confirmation, HEK293 cells, thallium flux, duplicate | shares compounds with KCNK9 inh | FluxOR thallium flux fluorescence | inhibition, % at 10 µM | actives 43% (n = 4,900) | AID 492992, 2010;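 active means thallium signal inhibited by more than 5 SD of the compound-free buffer control wells, on both duplicate plates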
Kir21 sel = mouse Kir2.1 channel inhibition, confirmation, selectivity assay for KCNK9 modulator project, cell-based, HEK293, thallium flux; actives 4% (n = 4,900); Kir2.1 cells, FluxOR thallium flux fluorescence; shares compounds with KCNK9 inh; AID 492993, 2010; inhibition, % at 10 µM;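 active means thallium signal drop more than 5 SD beyond the mean of the no-compound control wells, seen in both duplicate plates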;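 further: signal is fluorescence rise after thallium addition divided by baseline fluorescence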
KCNK9 uninduced = thallium flux in non-induced HEK293 cells, confirmation, counter-screen for KCNK9 inhibitor project, cell-based, second counter screen, non-induced KCNK9-HEK293; shares compounds with KCNK9 inh; actives 40% (n = 4,900); FluxOR thallium flux; inhibition, % at 10 µM;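 active means thallium signal drop beyond 5 SD of the untreated control mean, on both duplicate plates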
Large screens that a line does not name were inactive (follow-up assays come after a bar, where shown).

COc1ccccc1CNC(=O)c1ccc2c(=O)n3c(nc2c1)CCCCC3	none
O=S(=O)(N1CCCCC1)n1c(Cc2ccccc2)nc2ccccc21	KCNK9 inh -21 | KCNK9 block conf 76% | Kir21 sel inactive | KCNK9 uninduced 42%
Cc1cc(SCC(=O)N2CCC(c3noc4ccc(F)cc34)CC2)nc2ccccc12	none | KCNK9 block conf inactive | Kir21 sel inactive | KCNK9 uninduced inactive
O=C(COC(=O)C1CCN(S(=O)(=O)c2ccc3c(c2)OCCO3)CC1)Nc1cc(C(F)(F)F)ccc1Cl	none
O=C(NNC(=S)Nc1cccc(C(F)(F)F)c1)c1ccc(Cl)cc1Cl	KCNQ1 inh 8 | KCNK9 block conf inactive | Kir21 sel inactive | KCNK9 uninduced inactive
COc1cccc(CNC(=O)CCC2CCCN(C(=O)c3ccccc3N(C)C)C2)c1 (stereo not drawn)	none
COc1ccccc1NC(=S)NC(=O)c1c(-c2ccccc2Cl)noc1C	none | KCNK9 block conf inactive | Kir21 sel inactive | KCNK9 uninduced inactive
CC(CNC(=O)COC(=O)c1ccco1)c1ccccc1 (stereo not drawn)	none (no result: KCNQ1 inh, Kir21 inh, KCNK9 inh, KCNQ1 pot, hERG protect)
Cc1cc(C)n2nc(SC(C)C(=O)N(C)C3CCCCC3)nc2n1 (stereo not drawn)	none (no result: KCNQ1 inh, Kir21 inh, KCNK9 inh, KCNQ1 pot, hERG protect)
O=C(Cc1ccc(Cl)cc1)c1c[nH]c(C(=O)NCCCN2CCOCC2)c1	none
O=C(N/N=C\c1c(O)ccc2ccccc12)c1ccc(O)cc1	none
O=C(NC(=S)NC(CO)c1ccccc1)c1ccc(F)cc1 (stereo not drawn)	none
COCCn1c(-c2ccccc2)nc2ccccc21	none
Cc1ccc(N2C(=O)NC(NS(=O)(=O)c3ccccc3)(C(F)(F)F)C2=O)cc1C (stereo not drawn)	none
COc1ccc(CN(C)C(=O)CCN2C(=O)c3ccccc3C2=O)c(OC)c1OC	none
Cc1[nH][nH]c(=O)c1C(c1ccc(-c2ccc(Cl)c(Cl)c2)o1)c1c(C)[nH][nH]c1=O	KCNQ1 pot 10 | KCNK9 block conf inactive | Kir21 sel inactive | KCNK9 uninduced inactive
O=C(NCCc1ccc(C(F)(F)F)cc1)C1CCC(=O)N(CCCN2CCCC2=O)C1 (stereo not drawn)	none
Nc1ccccc1Sc1ccc(C(=O)c2ccccc2C(=O)O)cc1[N+](=O)[O-]	none
COc1ccc2[nH]c(C)c(CCN(Cc3cccs3)C(=S)Nc3ccc(F)cc3)c2c1	KCNQ1 inh 6, KCNK9 inh -11.8, KCNK3 block -16.7 | KCNK9 block conf 42.0% | Kir21 sel inactive | KCNK9 uninduced 27.0%
Cc1ccc(SCCN2CCC(C(C)(C)C)CCC2=O)cc1 (stereo not drawn)	none | KCNK9 block conf inactive | Kir21 sel inactive | KCNK9 uninduced inactive
O=C(N/N=C/c1cccc(OCC(=O)N2CCCC2)c1)C(=O)Nc1ccccc1F	none

High-throughput results from PubChem.
